PAFAH2 FP inh – inhibitors of human PAFAH2; Q99487; recombinant PAFAH2, FP-rhodamine activity probe, fluorescence polarization; inhibition, % at 3.39 µM; actives 0.99% (n = 340,000);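 active = inhibition above the mean over all tested compounds plus 3 SD, cut at about 30% in these data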;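 note: inhibitors block probe labeling of enzyme so polarization drops; 0% = enzyme with DMSO and 100% = wells lacking PAFAH2 protein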
pPAFAH FP inh – pPAFAH (human) enzyme inhibition; recombinant pPAFAH, FP-rhodamine probe fluorescence polarization; actives 1.5% (n = 330,000); Q13093; inhibition, % at 3.39 µM;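 active = inhibition above the mean inhibition across the screen plus 3 SD, cut at about 25% in these data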;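 note: inhibitors block binding of the rhodamine activity-based probe so polarization drops; 0% = enzyme with DMSO and 100% = wells lacking pPAFAH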
ARFGAP1 inhibitor – inhibits rat ARF GTPase activating protein 1. Q62848. Arfgap1-stimulated ARF1 GTP hydrolysis, GDP FP detection. inhibition, % at 16.5 µM. actives 0.26% (n = 360,000);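 active = inhibition above a per-plate limit, mean inhibition of low control wells plus 3 SD, cut at about 25% in these data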;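 note: 0% = DMSO wells with enzyme and 100% = wells lacking Arfgap1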
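Assay system: purified rat His6-Arfgap1 residues 1-136 (GAP domain); Reagent: human Δ17 ARF1 bound to GTP; Dosing: 16.5 µM single point, 1.26% DMSO; Times: GTP hydrolysis reaction 2 h at 25 °C; Signal: FP, GDP Alexa 633 tracer displaced from anti-GDP antibody, 620/688 nm; Measure: % inhibition from polarization.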
PAFAH1B2 FP inh – inhibitors of human PAFAH1B2 | recombinant PAFAH1B2, FP-rhodamine activity probe, fluorescence polarization | inhibition, % at 3.39 µM | actives 1.2% (n = 340,000);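 active = inhibition above the mean of all tested compounds plus 3 SD, cut at about 24% in these data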;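 note: 0% = enzyme with DMSO and 100% = wells lacking PAFAH1B2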
ASAP1 inh – inhibitors of human ASAP1 ArfGAP activity; ASAP1-stimulated ARF1 GTP hydrolysis, GDP FP detection; actives 0.19% (n = 360,000); Q9ULH1; inhibition, % at 16.5 µM; in the data active = inhibition above about 25%;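 note: 0% = vehicle with enzyme and substrate and 100% = no enzyme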
PAFAH1B3 inh – PAFAH1B3 (human) inhibition; Q15102; recombinant PAFAH1B3, FP-rhodamine probe, fluorescence polarization; inhibition, % at 3.39 µM; actives 0.28% (n = 340,000); AID 492972;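 active = inhibition above the screen-wide average of all tested compounds plus 3 SD, cut at about 25% in these data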;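 note: 0% = enzyme with DMSO only and 100% = wells lacking PAFAH1B3 protein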
ARFGAP1 inh conf – confirmation of rat ARFGAP1 inhibitors. ARFGAP1-stimulated ARF1 GTP hydrolysis, GDP tracer FP. shares compounds with ARFGAP1 inhibitor. inhibition, % at 16.5 µM. AID 651608. actives 30% (n = 890);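 active = average inhibition over triplicates above the hit cutoff set in the earlier primary screen, cut at about 25% in these data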;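 note: 0% = Arfgap1 plus ARF1-GTP with DMSO and 100% = wells lacking Arfgap1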
Target sequence (Q62848 whole entry, looked up): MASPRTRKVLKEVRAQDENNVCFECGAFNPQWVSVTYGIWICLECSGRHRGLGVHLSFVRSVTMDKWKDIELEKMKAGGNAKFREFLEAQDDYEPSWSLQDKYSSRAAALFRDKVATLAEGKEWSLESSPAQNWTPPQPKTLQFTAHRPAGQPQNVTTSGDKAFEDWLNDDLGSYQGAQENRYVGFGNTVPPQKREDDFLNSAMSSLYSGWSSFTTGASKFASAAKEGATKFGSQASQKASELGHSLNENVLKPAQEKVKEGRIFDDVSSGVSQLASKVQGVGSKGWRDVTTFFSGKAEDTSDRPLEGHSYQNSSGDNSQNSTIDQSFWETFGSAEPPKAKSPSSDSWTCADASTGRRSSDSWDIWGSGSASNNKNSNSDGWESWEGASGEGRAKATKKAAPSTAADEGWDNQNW
Active calls of the source: *; . = not tested or not shown. Only some compounds are listed: those with a hit (about 2.7% of all), similar ones and a draw of the others.

SMILES	PAFAH2 FP inh	pPAFAH FP inh	ARFGAP1 inhibitor	PAFAH1B2 FP inh	ASAP1 inh	PAFAH1B3 inh	ARFGAP1 inh conf
O=C(COC(=O)C12CC3CC(CC(C3)C1)C2)NCc1ccccc1	29.3	3.3	-10.7	6.3	-7.0	7.0	.
COc1cccc(C(=O)N[C@H](C(=O)N2CCC[C@H]2C(=O)NC2CCCC2)c2ccccc2)c1	.	.	-5.2	.	-17.5	.	.
COc1cc(/C=C(\C#N)c2ccccn2)ccc1OCC(=O)Nc1c(Cl)cccc1Cl	-9.6	0.9	29.0*	-7.0	9.5	-7.9	31.1*
CC(C)CC(N)c1csc(NC(=O)C(c2ccccc2)c2ccccc2)n1 (stereo not drawn)	.	.	14.0	.	10.1	.	.
COc1cc2cc(C(=O)NC(C)c3cccc4ccccc34)c(N)nc2cc1OC (stereo not drawn)	.	.	25.3*	.	19.3	.	7.1
C=CCOc1ccc(/C=N/n2nnnc2N)cc1OC	-2.4	0.5	2.6	-1.2	-3.0	6.4	.
CC(=O)Nc1sc2c(c1C#N)CCC2	5.5	-2.6	-14.1	3.0	-9.6	0.4	.
O=C(COC(=O)c1ccc(Cl)c(S(=O)(=O)NCc2ccccc2)c1)NC1CC1	21.0	13.5	4.8	8.9	1.4	9.5	.
CC(/C=C1\SC(=S)N(NC(=O)c2ccccc2C)C1=O)=C\c1ccccc1	-4.2	-4.1	-3.6	0.8	-1.6	1.9	.
COc1ccc(Cl)cc1NC(=O)c1nnn(CC(=O)Nc2ccc3c(c2)OCO3)c1N	-15.4	-13.1	94.5*	-9.7	17.5	-14.2	132.5*
COC(=O)c1cc2c(c3c4cc(C)ccc4n(S(=O)(=O)c4ccc(C)cc4)c13)C(=O)N(Cc1ccc(C(F)(F)F)cc1)C2	.	.	-23.4	.	1.3	.	.
COC(=O)[C@]12C[C@H](CC(=O)NCc3cccc4ccccc34)C(=O)N(CCc3ccc(OC)c(OC)c3)C1=C[C@H](C(C)(C)C)O[C@@H]2C	.	.	11.6	.	8.0	.	.
O=C(Cn1c2ccc(F)cc2c2nc3n(c(=O)c21)CCS3)Nc1ccc(Cl)cc1F	-5.1	-2.9	41.6*	-4.2	20.1	-7.8	56.8*
O=C(COC(=O)c1cncc(Br)c1)NCc1ccccc1Cl	6.0	2.0	1.7	2.3	-7.0	7.5	.
N#Cc1c(N2CCN(C(=O)c3ccccc3Cl)CC2)nc(-c2ccccc2)c2c1CCCC2	4.3	1.6	2.7	-0.6	-4.1	5.0	.
N#Cc1c(NC(=O)C2CC(c3c(F)cccc3Cl)=NO2)sc2c1CCC2 (stereo not drawn)	6.5	4.1	35.1*	3.3	3.9	5.5	55.9*
Cc1c(C)c2ccc(OCC(=O)NCCc3c[nH]c4ccccc34)c(C)c2oc1=O	0.0	2.4	25.3*	3.1	14.6	-3.8	6.5
O=C(CCc1ccc(S(=O)(=O)N2CCOCC2)cc1)OCc1nc2ccccc2s1	-5.6	6.2	7.4	1.9	1.0	5.8	.
N#C/C(=C\c1ccc(Oc2ccc(C(F)(F)F)cc2[N+](=O)[O-])cc1)c1nc2ccccc2[nH]1	-27.0	3.1	25.0*	-4.1	15.0	-16.4	9.9
CCOc1ccc(C(=O)N(CN2CCCC2=O)c2cccc(Cl)c2)cc1	0.1	-0.4	37.5*	1.2	-6.7	9.2	-1.1
COc1ccc(C(=O)N[C@H](C(=O)Nc2ccc(S(=O)(=O)N3CCOCC3)cc2)C(C)C)cc1	-0.4	1.8	25.1*	4.2	7.7	7.0	2.9
COc1ccc(NC(=O)C(=O)NCCC2CCCCN2S(=O)(=O)c2cccs2)cc1 (stereo not drawn)	12.4	-2.4	-2.5	7.1	-2.3	0.1	.
COc1ccc(C(=O)Nc2cccc(-c3ccc(N4CCOCC4)nn3)c2)cc1OC	1.7	3.3	29.3*	-0.9	0.1	3.5	13.8
CC1=CC2C(C(O)CC3(C)C2CC(C)C32OCOC23COCO3)C2(C)C/C(=C\O)C(=O)C=C12 (stereo not drawn)	-1.5	.	-9.4	0.4	-4.2	9.7	.
COc1ccc(C(=O)N2CCCCCC2)cc1OC1CCN(C(C)=O)CC1	4.1	0.8	-6.6	6.1	-1.9	12.6	.
COc1cc(C(=O)OC2CCOC2=O)cc(Cl)c1OC (stereo not drawn)	6.6	-4.2	3.7	-2.7	-0.8	0.7	.

Screens from PubChem BioAssay.
